Each block holds one compound with its values, some of them ahead of it.
Tests used:
[1] = Plasma PK of febuxostat alone or in the presence of verinurad; format: in vivo, human; settings: for GMR AUC0-24 / GMR Cmax: GMR (90% CI)
Summary of the method: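 Adults with gout took the test compounds orally once daily, about 30 min after a standardised breakfast (approximately 650 kcal, 35% fat), in 7-day treatment periods. Blood was drawn weekly for 4 weeks, within 30 min predose and at intervals up to 24 h postdose. Plasma was separated by centrifugation, extracted by protein precipitation and analysed by LC/MS/MS. Cmax and AUC0-24 were compared by mixed-effects model (treatment fixed, subject random).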

adults with gout [2] = assay: Urinary uric acid pharmacodynamics; format: in vivo, human
Summary of the method: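 Total-catch urine was collected on day –1, then weekly for 4 weeks, in 1 h up to 2 or 10 h intervals. On collection days subjects drank 240 mL water on waking, 240 mL with the dose, ~160 mL/h for 12 h and 240 mL at 22 h. ReUR, AeUR, CLUR and FEUA were derived per time point per 24-h collection. Analysis used a mixed-effects model with baseline covariate.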

adults with gout [3] = assay: Safety assessment; format: in vivo, human; settings: febuxostat 80 mg-alone group
Summary of the method: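 Subjects (sUA ≥8 mg/dL, creatinine clearance ≥60 mL/min) received colchicine 0.6 mg flare prophylaxis. Once-daily oral dosing with the test compounds was given after a standardised breakfast. Safety was monitored throughout and at day 42 (±2) follow-up: AEs coded by MedDRA V.17.0, clinical laboratory tests, vital signs, ECGs and physical examinations.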

adults with gout [4] = assay: Urinary xanthine and hypoxanthine excretion; format: in vivo, human; settings: febuxostat 40 mg alone; urine
Summary of the method: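 Urine from gout patients on once-daily oral treatment (total catch, day –1 and weekly for 4 weeks, with a fixed water-loading schedule) was assayed for xanthine and hypoxanthine by LC/MS/MS. Assay performance was monitored with quality control samples prepared in blank matrix. These analytes served as a marker of the functional activity of the 40 mg partner-drug dose.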

adults with gout [5] = assay: Serum urate; format: in vivo, human
Summary of the method: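 Gout patients were dosed orally once daily after a standardised breakfast, 7 days per treatment period. Serum was sampled at screening, baseline (day –1) and weekly for 4 weeks, within 30 min predose and at preset intervals up to 24 h postdose. Emax is the maximum percent change from baseline. A mixed-effects model used treatment and period as fixed effects, subject as random effect and baseline as covariate; data were pooled across cohorts.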

humans = settings: doses as low as 2.5 mg; cited from earlier work
[6] = Plasma and urine PK of verinurad in the presence of febuxostat; format: in vivo, human; settings: for Tmax: human, plasma, oral; for fe0-24: urine, geometric mean (95% CI)
patients with gout = settings: lesinurad 400 mg vs lesinurad 200 mg plus febuxostat or febuxostat alone; cited from earlier work
[7] = febuxostat 40 mg + verinurad 2.5 mg vs febuxostat alone
[8] = febuxostat 40 mg + verinurad 5 mg vs febuxostat alone
[9] = febuxostat 40 mg + verinurad 20 mg vs febuxostat alone
[10] = febuxostat 80 mg + verinurad 2.5 mg vs febuxostat alone
[11] = febuxostat 80 mg + verinurad 5 mg vs febuxostat alone
[12] = febuxostat 80 mg + verinurad 10 mg vs febuxostat alone
[13] = febuxostat 80 mg + verinurad 15 mg vs febuxostat alone

SMILES: Cc1nc(-c2ccc(OCC(C)C)c(C#N)c2)sc1C(=O)O [febuxostat]
GMR AUC0-24 [1, 7]: 94.2 (88.1 to 101) % | GMR Cmax [1, 7]: 91.2 (69.3 to 120) % | GMR AUC0-24 [1, 8]: 92.4 (89.0 to 95.8) % | GMR Cmax [1, 8]: 85.6 (75.7 to 96.7) % | GMR AUC0-24 [1, 9]: 94.1 (89.4 to 99.0) % | GMR Cmax [1, 9]: 114 (92.0 to 141) % | GMR AUC0-24 [1, 10]: 98.6 (94.5 to 103) % | GMR Cmax [1, 10]: 146 (130 to 165) % | GMR AUC0-24 [1, 11]: 89.3 (82.8 to 96.3) % | GMR Cmax [1, 11]: 89.9 (68.8 to 117) % | GMR AUC0-24 [1, 12]: 94.2 (90.7 to 97.9) % | GMR Cmax [1, 12]: 101 (87.9 to 116) % | GMR AUC0-24 [1, 13]: 92.9 (84.1 to 103) % | GMR Cmax [1, 13]: 123 (88.3 to 173) % | Febuxostat exposures alone vs in combination with verinurad ([1]; febuxostat 40 or 80 mg): equivalence | Mean maximum urinary uric acid excretion rate (ReUR) compared with baseline (adults with gout [2]; febuxostat 40 and 80 mg alone): reduced below baseline | Influence on FEUA (adults with gout [2]; febuxostat 40 or 80 mg administered alone): did not influence | Influence on CLUR (adults with gout [2]; febuxostat 40 or 80 mg administered alone, data not shown): did not influence | TEAE of severe intensity (adults with gout [3]): a severe case of hypertriglyceridaemia | Increase in mean excretion of hypoxanthine (adults with gout [4]): 527% | Increase in mean excretion of xanthine (adults with gout [4]): 1965% | Emax, maximum percent decrease in sUA from baseline (adults with gout [5]; febuxostat 40 mg alone): 42% | Emax, maximum percent decrease in sUA from baseline (adults with gout [5]; febuxostat 80 mg alone): 55%

Tmax ([6]; Median Tmax of verinurad, range over verinurad 2.5-20 mg with febuxostat 40 or 80 mg): 2.5 to 4 h | Tmax ([6]; Tmax, verinurad 2.5 mg + febuxostat 40 mg, median (range)): 3.5 h | Tmax ([6]; Tmax, verinurad 2.5 mg + febuxostat 80 mg, median (range)): 2.5 h | Tmax ([6]; Tmax, verinurad 5 mg + febuxostat 40 mg, median (range)): 3.5 h | Tmax ([6]; Tmax, verinurad 5 mg + febuxostat 80 mg, median (range)): 4 h | Tmax ([6]; Tmax, verinurad 10 mg + febuxostat 40 mg, median (range)): 3 h | Tmax ([6]; Tmax, verinurad 10 mg + febuxostat 80 mg, median (range)): 3 h | Tmax ([6]; Tmax, verinurad 15 mg + febuxostat 40 mg, median (range)): 3 h | Tmax ([6]; Tmax, verinurad 20 mg + febuxostat 40 mg, median (range)): 3 h | fe0-24 ([6]; verinurad 2.5 mg + febuxostat 40 mg): 0.661 (0.437 to 1.00) % | fe0-24 ([6]; verinurad 2.5 mg + febuxostat 80 mg): 0.622 (0.347 to 1.11) % | Verinurad Ae0-24 (amount excreted unchanged in urine) ([6]; verinurad 2.5 mg with febuxostat 80 mg): 15.5 µg | fe0-24 ([6]; verinurad 5 mg + febuxostat 40 mg): 0.657 (0.444 to 0.970) % | fe0-24 ([6]; verinurad 5 mg + febuxostat 80 mg): 0.640 (0.392 to 1.05) % | fe0-24 ([6]; verinurad 10 mg + febuxostat 40 mg): 0.810 (0.622 to 1.05) % | fe0-24 ([6]; verinurad 10 mg + febuxostat 80 mg): 1.03 (0.710 to 1.49) % | fe0-24 ([6]; verinurad 15 mg + febuxostat 40 mg): 0.692 (0.561 to 0.853) % | fe0-24 ([6]; verinurad 15 mg + febuxostat 80 mg): 0.816 (0.493 to 1.35) % | fe0-24 ([6]; verinurad 20 mg + febuxostat 40 mg): 0.717 (0.542 to 0.949) % | Verinurad Ae0-24 (amount excreted unchanged in urine) ([6]; verinurad 20 mg with febuxostat 40 mg): 143 µg
SMILES: CC(C)(Sc1ccncc1-c1ccc(C#N)c2ccccc12)C(=O)O [verinurad]
sUA lowering in humans (humans): significant sUA lowering

SMILES: O=C(O)CSc1nnc(Br)n1-c1ccc(C2CC2)c2ccccc12 [lesinurad]
Rates of renal adverse effects (patients with gout): increased rates of renal adverse effects

From article PMC5892780 (RMD Open, 2018)
